The test system of series [1] is HEK293T. Nature of the series: Inhibition of human c-YFP fused CB1R/n-YFP fused 5HT2A receptor heterodimer formation transfected in human HEK293T cells at 4 uM incubated for 4 hrs by BIFC assay. The series is classed as cell-based. The method in brief:
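HEK-293T cells were cotransfected 48 h with 5HT2AR-cYFP and CB1R-nYFP (4 μg cDNA each, polyethylenimine), then treated with 4 μM peptide or vehicle for 4 h at 37 °C. Reconstituted YFP Venus was read on 20 μg protein at 530 nm emission with 400 nm excitation, minus the fluorescence of non-expressing cells. Mean ± SEM, n = 10–30.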

Series [2] concerns Mus musculus. Nature of the series: Immunogenicity in CD1 mouse at 100 ug administered for 5 consecutive days and booster dose on day 15 measured upto 19 days by ELISA. The series is classed as ADME, organism-based. The conditions noted are these: in vivo, 456 h, time <=19 day, dose 100 µg. The gist of the method:
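Female outbred Hsd:ICR (CD-1) mice (n = 10) got IV peptide 100 μg/dose in PBS + 2% DMSO on 5 consecutive days with a boost on day 15. Controls were KLH conjugate 30 μg (n = 5) and PBS (n = 5). Sera from days 0, 9 and 19 were tested by indirect ELISA on plates coated with peptide-BSA 1 μg/mL, using anti-IgG-HRP, TMB and A450. Titer (log10) = reciprocal of the last dilution above the day-0 serum signal + 2 SD.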
For orientation: An ELISA detects its analyte on a solid surface through an enzyme-linked reagent.

The nature of series [3]: Drug internalization in mouse BEND3 cells by confocal microscopic analysis. Type of series: ADME, cell-based. The method in brief: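 bEnd.3 mouse brain endothelial cells were exposed to 5(6)-carboxyfluorescein-labeled peptides and counterstained with Hoechst 33342 and CellMask Deep Red membrane stain. Imaging used point-scanning confocal microscopy with a 63× oil objective, 405 nm excitation for the stains and 488 nm for the peptide.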

Series [4] concerns BEND3. Nature of the series: Induction of BBB translocation in mouse BEND3 cells measured after 24 hrs by fluorescence analysis. Type of series: functional, cell-based. The gist of the method:
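5(6)-Carboxyfluorescein-labeled peptides were applied to a transwell BBB model of bEnd.3 cells. Translocation (%) was measured as fluorescence in the basolateral chamber after 24 h, with a trans-BBB peptide as positive control. Barrier integrity was checked afterward by FD4 dextran permeability. Mean ± SEM, n = 3–6, independent cultures on different days.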

The test system of series [5] is Mus musculus. The experiment in a line: Protection against THP-induced amnesic effect in mouse assessed as reduction in memory impairment at 20 mg/kg, iv pretreated for 30 mins followed by THP addition. Type of series: functional, organism-based. The gist of the method:
(§1)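 V-maze novel object recognition. Day 1 was 9 min habituation. Day 2 was 9 min training with two identical objects. Peptide was given IV (20 mg/kg) or orally (5, 10, 20 mg/kg) right after training, then IP THC 3 mg/kg or vehicle 30 min later. The 9 min test came 24 h later with one object replaced. Discrimination index = (novel − familiar)/total exploration time; exploration meant the nose oriented within 2 cm of the object. Fisher LSD.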

The subject of series [6] is Mus musculus. The experiment in a line: Protection against THP-induced amnesic effect in mouse assessed as reduction in memory impairment at 5 to 20 mg/kg, po pretreated for 30 mins followed by THP addition. The conditions noted are these: dose 5-20 mg/kg. Type of series: functional, organism-based. The gist of the method: as §1
The test system of series [7] is Mus musculus. Nature of the series: Analgesic activity in mouse assessed as pain response at 5 to 20 mg/kg, po pretreated with compound for 30 mins followed by THP addition and measured after 60 mins by hot plate test. The series is classed as functional, organism-based. The conditions noted are these: dose 5-20 mg/kg, time 90.0 min. The method in brief:
(§2)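 Mice got peptide or vehicle IV (20 mg/kg) or orally by gavage (5, 10, 20 mg/kg) 30 min before IP THC 10 mg/kg (vehicle 5% ethanol, 5% Cremophor-EL, 90% saline). Latency to jump on a 52 ± 0.5 °C hot plate was read 60 min after THC, with a 240 s cutoff. Mean ± SEM, n = 10–12 (IV) or 5–8 (oral); Fisher LSD.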

Series [8] concerns Mus musculus. The experiment in a line: Analgesic activity in mouse assessed as pain response at 20 mg/kg, iv pretreated with compound for 30 mins followed by THP addition and measured after 60 mins by hot plate test. The conditions noted are these: time 90.0 min. Type of series: functional, organism-based. The method in brief:
as §2
A general note: Thermal pain tests record how soon the animal reacts.

The source made the active and inactive calls. Square brackets hold non-standard residues; d marks the D form. Peptide text beside a SMILES is read from it.

Take `CC[C@@H](C)[C@@H](NC(=O)CNC(=O)[C@@H](C)NC(=O)[C@H](NC(=O)[C@@H](Cc1ccc(O)cc1)NC(=O)[C@@H](C)NC(=O)[C@@H](Cc1ccc(O)cc1)NC(=O)[C@@H](CCSC)NC(=O)[C@@H](Cc1ccc(O)cc1)NC(=O)[C@H](NC(=O)[C@@H](CC(C)C)NC(=O)[C@H](N)Cc1c[nH]c2ccccc12)[C@H](C)CC)C(C)C)C(=O)N[C@H](CC(C)C)C(=O)N[C@H](CCCCN)C(=O)N[C@H](CCCNC(=N)N)C(=O)N[C@H](Cc1c[nH]c2ccccc12)C(N)=O` (H-[dW][dL][dI][dY][dM][dY][dA][dY][dV][dA]G[dI][dL][dK][dR][dW]-NH2): the inhibition result in series [1] was “Active”. For the same compound, in series [2], the Activity result is recorded as “Non-Toxic”. In addition, in series [3], the Drug uptake result is “Active”. Besides, the result in series [4], in series [5], in series [6], in series [7] and in series [8] was Active.

In the case of `CC[C@@H](C)[C@@H](NC(=O)CNC(=O)[C@@H](C)N)C(=O)N[C@H](CC(C)C)C(=O)N[C@H](CCCCN)C(=O)N[C@H](CCCNC(=N)N)C(=O)N[C@H](Cc1c[nH]c2ccccc12)C(=O)N[C@@H](C(=O)N[C@@H](C(=O)N[C@H](CC(C)C)C(=O)N[C@@H](C(=O)N[C@H](CC(C)C)C(=O)N[C@@H](C(=O)N[C@H](CC(C)C)C(=O)N[C@@H](C(=O)N[C@H](CCCCN)C(N)=O)[C@H](C)O)C(C)C)[C@H](C)CC)C(C)C)C(C)C` (H-[dA]G[dI][dL][dK][dR][dW][dV][dV][dL][dI][dL][dV][dL][dT][dK]-NH2), the inhibition entry in series [1] was “Active”. In addition, the Drug uptake entry in series [3] was “Active”. Also, the result in series [4] and in series [8] was Active. In series [5], the result was inactive.
